Tests used:
[1] = biological target: T1, Cyclin-dependent kinase 4 (Homo sapiens, UniProt P11802); assay: Inhibition of retinoblastoma phosphorylation by CDK4; type: functional
Outline: (§1)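 Purified CDK4 incubated with compounds and retinoblastoma protein substrate in 100 mM Hepes pH 7.5, 75 mM NaCl, 2 mM DTT, 10 mM MgCl2, 30 μM ATP. Stopped after 35 min. Rb phosphorylation at Ser795 measured colorimetrically with a phospho-specific antibody.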

[2] = biological target: Vascular endothelial growth factor receptor (Homo sapiens, UniProt P17948+P35916+P35968); assay: Inhibition of VEGFR; type: protein assay
[3] = biological target: Platelet-derived growth factor receptor (Homo sapiens, UniProt P09619+P16234); assay: Inhibition of PDGFR; type: protein-complex assay
[4] = biological target: Proto-oncogene tyrosine-protein kinase Src (Homo sapiens, UniProt P12931); assay: Inhibition of c-src
[5] = biological target: Cyclin-dependent kinase 7 (Homo sapiens, UniProt P50613); assay: Inhibition of CDK7
Insulin receptor = Insulin receptor (Homo sapiens, UniProt P06213); assay: Inhibition of IRK
[6] = biological target: T1, Cyclin-dependent kinase 4; assay: Inhibition of CDK4; outline: as §1
[7] = biological target: Cyclin-dependent kinase 1 (Homo sapiens, UniProt P06493); assay: Inhibition of CDK1
[8] = biological target: Aurora kinase A (Mus musculus) (UniProt P97477); assay: Inhibition of Aurora-A
[9] = biological target: BDNF/NT-3 growth factors receptor (Homo sapiens, UniProt Q16620); assay: Inhibition of TrkB
Sequence of BDNF/NT-3 growth factors receptor (Q16620 whole entry): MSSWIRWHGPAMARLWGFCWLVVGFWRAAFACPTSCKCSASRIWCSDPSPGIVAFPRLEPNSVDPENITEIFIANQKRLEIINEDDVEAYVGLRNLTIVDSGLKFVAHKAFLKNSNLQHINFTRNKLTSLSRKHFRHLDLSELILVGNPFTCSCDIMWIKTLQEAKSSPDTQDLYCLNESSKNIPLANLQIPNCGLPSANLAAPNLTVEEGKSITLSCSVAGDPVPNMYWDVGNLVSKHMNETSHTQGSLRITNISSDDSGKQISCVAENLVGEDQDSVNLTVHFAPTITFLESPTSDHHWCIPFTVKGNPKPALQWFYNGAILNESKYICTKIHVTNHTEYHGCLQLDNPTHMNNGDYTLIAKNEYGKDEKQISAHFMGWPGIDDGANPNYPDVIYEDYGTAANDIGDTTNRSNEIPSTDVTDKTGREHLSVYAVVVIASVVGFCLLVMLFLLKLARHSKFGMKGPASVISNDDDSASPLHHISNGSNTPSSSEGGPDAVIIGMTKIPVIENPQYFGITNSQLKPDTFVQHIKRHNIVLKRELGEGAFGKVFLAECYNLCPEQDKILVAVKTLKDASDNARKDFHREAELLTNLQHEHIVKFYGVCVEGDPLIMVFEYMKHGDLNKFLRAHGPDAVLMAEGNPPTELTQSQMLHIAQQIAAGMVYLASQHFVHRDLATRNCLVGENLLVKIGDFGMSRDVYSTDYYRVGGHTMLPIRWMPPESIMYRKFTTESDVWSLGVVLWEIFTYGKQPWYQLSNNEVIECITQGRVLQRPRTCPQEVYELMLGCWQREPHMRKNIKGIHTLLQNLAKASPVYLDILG

T1 sequence (P11802 whole entry): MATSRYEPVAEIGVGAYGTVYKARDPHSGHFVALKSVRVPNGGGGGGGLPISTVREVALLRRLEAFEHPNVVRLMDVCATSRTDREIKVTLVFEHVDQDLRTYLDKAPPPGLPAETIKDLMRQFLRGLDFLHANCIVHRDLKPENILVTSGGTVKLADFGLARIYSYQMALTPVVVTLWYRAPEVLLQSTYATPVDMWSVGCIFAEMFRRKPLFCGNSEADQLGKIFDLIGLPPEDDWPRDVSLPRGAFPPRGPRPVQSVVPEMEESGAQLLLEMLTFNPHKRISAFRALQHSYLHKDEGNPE
Sequence of Aurora kinase A (Mus musculus) (P97477 whole entry, looked up): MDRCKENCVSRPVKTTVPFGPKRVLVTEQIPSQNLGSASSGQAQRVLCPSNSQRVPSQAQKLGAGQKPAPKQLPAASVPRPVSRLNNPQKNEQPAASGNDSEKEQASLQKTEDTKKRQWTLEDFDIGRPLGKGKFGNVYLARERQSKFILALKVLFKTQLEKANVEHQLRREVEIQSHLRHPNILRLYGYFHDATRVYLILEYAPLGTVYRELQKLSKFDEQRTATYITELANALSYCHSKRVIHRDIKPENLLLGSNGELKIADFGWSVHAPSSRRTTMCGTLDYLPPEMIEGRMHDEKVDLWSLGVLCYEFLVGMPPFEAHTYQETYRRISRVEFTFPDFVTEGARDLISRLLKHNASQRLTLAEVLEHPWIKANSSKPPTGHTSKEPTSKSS
Sequence of Proto-oncogene tyrosine-protein kinase Src (P12931 2-536 limits assumed): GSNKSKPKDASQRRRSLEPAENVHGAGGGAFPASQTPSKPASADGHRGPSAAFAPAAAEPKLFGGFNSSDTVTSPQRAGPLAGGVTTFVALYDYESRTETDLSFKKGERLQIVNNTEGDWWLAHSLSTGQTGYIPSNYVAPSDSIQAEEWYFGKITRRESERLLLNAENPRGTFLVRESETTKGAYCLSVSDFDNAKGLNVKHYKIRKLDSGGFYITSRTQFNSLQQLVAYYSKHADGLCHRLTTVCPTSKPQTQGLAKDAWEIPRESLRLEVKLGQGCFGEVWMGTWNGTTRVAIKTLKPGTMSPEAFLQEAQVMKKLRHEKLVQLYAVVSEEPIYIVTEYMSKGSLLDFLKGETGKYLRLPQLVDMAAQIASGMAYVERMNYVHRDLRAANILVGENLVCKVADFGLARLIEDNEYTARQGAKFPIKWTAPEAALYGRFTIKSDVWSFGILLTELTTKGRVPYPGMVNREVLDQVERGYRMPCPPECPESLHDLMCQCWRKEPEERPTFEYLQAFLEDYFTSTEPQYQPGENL
Sequence of Cyclin-dependent kinase 1 (P06493 whole entry): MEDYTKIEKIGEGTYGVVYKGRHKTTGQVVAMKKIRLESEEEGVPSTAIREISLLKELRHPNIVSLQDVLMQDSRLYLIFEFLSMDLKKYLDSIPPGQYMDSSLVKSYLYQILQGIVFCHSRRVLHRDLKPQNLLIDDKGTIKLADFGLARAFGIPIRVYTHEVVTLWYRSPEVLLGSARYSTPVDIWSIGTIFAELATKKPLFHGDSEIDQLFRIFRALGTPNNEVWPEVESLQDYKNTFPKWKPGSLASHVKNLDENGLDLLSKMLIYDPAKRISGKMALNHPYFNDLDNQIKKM
Sequence of Cyclin-dependent kinase 7 (P50613 whole entry): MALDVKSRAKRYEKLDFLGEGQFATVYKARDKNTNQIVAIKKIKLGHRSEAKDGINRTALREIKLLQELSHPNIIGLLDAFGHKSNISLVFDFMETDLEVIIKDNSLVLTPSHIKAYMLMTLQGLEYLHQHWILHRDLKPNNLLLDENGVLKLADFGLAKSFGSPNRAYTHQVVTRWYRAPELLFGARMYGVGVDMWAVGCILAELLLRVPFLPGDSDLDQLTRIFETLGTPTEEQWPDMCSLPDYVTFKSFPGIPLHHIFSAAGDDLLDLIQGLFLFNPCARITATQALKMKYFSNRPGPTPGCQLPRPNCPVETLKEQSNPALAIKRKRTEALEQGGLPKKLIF
Sequence of Insulin receptor (P06213 28-758 limits assumed): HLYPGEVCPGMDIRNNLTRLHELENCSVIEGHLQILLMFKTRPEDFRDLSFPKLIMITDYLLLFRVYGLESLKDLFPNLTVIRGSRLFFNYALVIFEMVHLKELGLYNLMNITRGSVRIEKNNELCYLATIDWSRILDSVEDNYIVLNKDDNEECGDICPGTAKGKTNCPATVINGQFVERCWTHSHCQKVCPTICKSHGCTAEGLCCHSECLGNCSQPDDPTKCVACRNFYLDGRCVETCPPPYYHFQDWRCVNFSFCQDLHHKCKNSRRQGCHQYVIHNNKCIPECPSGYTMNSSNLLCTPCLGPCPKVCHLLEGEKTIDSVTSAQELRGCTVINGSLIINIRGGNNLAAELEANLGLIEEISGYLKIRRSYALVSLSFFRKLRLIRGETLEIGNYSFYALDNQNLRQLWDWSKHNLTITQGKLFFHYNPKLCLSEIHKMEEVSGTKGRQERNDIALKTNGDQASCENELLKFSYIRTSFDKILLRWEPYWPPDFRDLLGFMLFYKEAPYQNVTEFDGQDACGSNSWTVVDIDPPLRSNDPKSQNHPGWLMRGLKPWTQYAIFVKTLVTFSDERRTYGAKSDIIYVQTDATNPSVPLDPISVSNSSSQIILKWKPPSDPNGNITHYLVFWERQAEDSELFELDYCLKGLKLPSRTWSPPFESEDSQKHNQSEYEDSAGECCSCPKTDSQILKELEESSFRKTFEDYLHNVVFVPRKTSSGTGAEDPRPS
Sequence of Insulin receptor (P06213 763-1382 limits assumed): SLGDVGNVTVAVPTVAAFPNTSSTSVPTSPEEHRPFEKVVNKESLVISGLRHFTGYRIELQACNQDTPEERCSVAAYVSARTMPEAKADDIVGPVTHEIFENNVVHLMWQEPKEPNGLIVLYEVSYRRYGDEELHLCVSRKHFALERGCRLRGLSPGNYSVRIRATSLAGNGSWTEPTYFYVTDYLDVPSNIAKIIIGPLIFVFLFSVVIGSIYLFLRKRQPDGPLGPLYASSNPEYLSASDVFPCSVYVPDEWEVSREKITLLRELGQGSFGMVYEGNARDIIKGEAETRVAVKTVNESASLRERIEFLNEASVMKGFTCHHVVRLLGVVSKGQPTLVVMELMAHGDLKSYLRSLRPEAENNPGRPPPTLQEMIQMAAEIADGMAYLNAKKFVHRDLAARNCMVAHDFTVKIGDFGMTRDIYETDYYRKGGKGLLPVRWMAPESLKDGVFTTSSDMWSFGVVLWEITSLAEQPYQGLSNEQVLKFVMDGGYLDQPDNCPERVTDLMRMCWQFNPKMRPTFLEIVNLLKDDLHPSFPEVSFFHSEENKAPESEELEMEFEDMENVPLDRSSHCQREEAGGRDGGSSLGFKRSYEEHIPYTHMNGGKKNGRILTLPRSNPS

`CN1CCN(c2ccc(Nc3ncc4ccn(-c5cccc(S(C)(=O)=O)c5)c4n3)cc2)CC1` gave an IC50 [1] of 2000 nM.
For `COc1cccc(-n2ccc3cnc(Nc4ccc(N5CCN(C)CC5)cc4)nc32)c1`, the IC50 [1] was 340 nM.
`CN1CCN(c2ccc(Nc3ncc4ccn(-c5cccnc5)c4n3)cc2)CC1` showed an IC50 [1] of 1400 nM.
Work on `O=S1(=O)CCN(c2ccc(Nc3ncc4ccn(C5CCCCC5)c4n3)cc2)CC1` yielded an IC50 [1] of 1000 nM.
In the case of `c1cc(N2CCOCC2)ccc1Nc1ncc2ccn(C3CCCCC3)c2n1`, the IC50 [1] is reported as 600 nM.
For `CN1CCN(c2ccc(Nc3ncc4ccn(C5CCCCC5)c4n3)cc2)CC1`, the IC50 [2] was 100 nM, the IC50 [3] was 290 nM and the IC50 [4] was 710 nM. For the same compound, the IC50 [5] was 1500 nM, the IC50 (Insulin receptor) was 1000 nM and the IC50 [6] was 31 nM. It also gave an IC50 [1] of 31 nM, an IC50 [7] of 1600 nM and an IC50 [8] of 47 nM. For the same compound, the IC50 [9] was 160 nM.
`O=C(O)Cc1cccc(Nc2ncc3ccn(C4CCCCC4)c3n2)c1` showed an IC50 [1] of 350 nM.
`CN1CCN(c2ccc(Nc3ncc4ccn(C5Cc6ccccc6C5)c4n3)cc2)CC1` showed an IC50 [1] of 2100 nM.
Compound `CN1CCN(c2ccc(Nc3ncc4ccn(C5CC6CCC5C6)c4n3)cc2)CC1` (centres undefined) has an IC50 [1] of 29 nM.
`COCCN1CCN(c2ccc(Nc3ncc4ccn(C5CCCCC5)c4n3)cc2)CC1` was tested, and the IC50 [1] was 110 nM.
